Converted amounts (≈) assume the structure as drawn.
Assays:
Assay type in all cases: functional
Aspergillus fumigatus = assay: Antifungal activity against Aspergillus fumigatus 04-486
Outline: (§1)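 Bioautographic assay, with the minimal inhibitory concentration (MIC) estimated from it.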

Cryptococcus neoformans = assay: Antifungal activity against Cryptococcus neoformans H99; outline: as §1
[1] = tested on: Trichophyton mentagrophytes; assay: Antifungal activity against Trichophyton mentagrophytes var. interdigitale CPCM 06.99; outline: as §1
Saccharomyces cerevisiae = assay: Antifungal activity against Saccharomyces cerevisiae ATCC 26.01; outline: as §1
Candida albicans = assay: Antifungal activity against Candida albicans ATCC 10231
Outline: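 Bioautographic assay against Candida albicans CIP 4872 (also listed as ATCC 10231 and NIH 3147), with the minimal inhibitory concentration (MIC) estimated.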

| SMILES | MIC (Aspergillus fumigatus) [µM] | MIC (Cryptococcus neoformans; var grubii H99, read-out: MIC) [µM] | MIC [1] [µM] | MIC (Saccharomyces cerevisiae; read-out: MIC) [µM] | MIC (Candida albicans; read-out: MIC) [µM] | MIC (Cryptococcus neoformans; var grubii H99) [µM] | MIC (Saccharomyces cerevisiae) [µM] | MIC (Candida albicans) [µM] |
| --- | --- | --- | --- | --- | --- | --- | --- | --- |
| O=c1ccc2nccc3c4ccc(F)cc4n1c23 |  |  |  |  |  | 13.1 (≈ 3.12 µg/mL) | 13.1 (≈ 3.12 µg/mL) | 13.1 (≈ 3.12 µg/mL) |
| COc1cc2nccc3c4ccccc4n(c1=O)c23 [5-METHOXYCANTHINONE] | 50 (≈ 12.5 µg/mL) | 50 (≈ 12.5 µg/mL) | 6.3 (≈ 1.58 µg/mL) | 50 (≈ 12.5 µg/mL) | > 200 |  |  |  |
| CCCC[n+]1ccc2c3ccccc3n3c(=O)ccc1c23 | > 200 | > 200 | > 200 | 124 | 124 |  |  |  |
| CC(=O)N1CCN(c2ccc(OCC3COC(Cn4ccnc4)(c4ccc(Cl)cc4Cl)O3)cc2)CC1 (centres undefined) [KETOCONAZOLE] | 94.2 (≈ 50.1 µg/mL) | 5.9 (≈ 3.14 µg/mL) | 23.5 (≈ 12.5 µg/mL) | 5.9 (≈ 3.14 µg/mL) | 2.9 (≈ 1.54 µg/mL) |  |  |  |
| Nc1cc(=O)n2c3ccccc3c3ccnc1c32 | > 200 | 106 (≈ 24.9 µg/mL) | 106 (≈ 24.9 µg/mL) | 53.2 (≈ 12.5 µg/mL) | 53.2 (≈ 12.5 µg/mL) |  |  |  |
| COc1ccc2c(c1)c1ccnc3ccc(=O)n2c31 | > 200 | 200 (≈ 50.1 µg/mL) | > 200 | 50 (≈ 12.5 µg/mL) | 100 (≈ 25 µg/mL) |  |  |  |
| COc1c2c(c3ccc(=O)oc3c1/C=C/C(C)(C)O)OC(C)(C)C=C2 [AVICENNOL] | > 200 | > 200 |  | > 200 | 146 (≈ 50 µg/mL) |  |  |  |

More lines, now with the values ahead:

| MIC (Aspergillus fumigatus) [µM] | MIC (Cryptococcus neoformans; var grubii H99, read-out: MIC) [µM] | MIC [1] [µM] | MIC (Saccharomyces cerevisiae; read-out: MIC) [µM] | MIC (Candida albicans; read-out: MIC) [µM] | MIC (Cryptococcus neoformans; var grubii H99) [µM] | MIC (Saccharomyces cerevisiae) [µM] | MIC (Candida albicans) [µM] | SMILES |
| --- | --- | --- | --- | --- | --- | --- | --- | --- |
| > 200 | > 200 | > 200 | 53 (≈ 12.5 µg/mL) | > 200 |  |  |  | O=c1ccc2c3c(cc[n+]2[O-])c2ccccc2n13 |
|  |  |  |  |  | > 200 | > 200 | > 200 | Cc1cc2c3ccccc3n3c(=O)ccc(n1)c23 |
| 14.2 (≈ 3.13 µg/mL) | 14.2 (≈ 3.13 µg/mL) | 7.1 (≈ 1.56 µg/mL) | 14.2 (≈ 3.13 µg/mL) | 56.8 (≈ 12.5 µg/mL) |  |  |  | O=c1ccc2nccc3c4ccccc4n1c23 [CANTHIN-6-ONE] |
| > 200 | > 200 | > 200 | 7.7 | > 200 |  |  |  | O=c1ccc2c3c(cc[n+]2CCBr)c2ccccc2n13 |
| > 200 | > 200 |  | > 200 | 146 (≈ 50 µg/mL) |  |  |  | COc1c2c(c3ccc(=O)oc3c1/C=C\C(C)(C)O)OC(C)(C)C=C2 |

From ChEMBL document CHEMBL1158823, “Extraction, hemisynthesis, and synthesis of canthin-6-one analogues. Evaluation of their antifungal activities” (2005)
